Measured values published in ChEMBL document CHEMBL4393678, “Novel Tetrahydroquinazolinamines as Selective Histamine 3 Receptor Antagonists for the Treatment of Obesity” (J Med Chem, 2019).
Active and inactive are the calls of the source. No cut-off for these calls is given here.

How the values were obtained:
[1] = molecular target: Histamine H2 receptor (Homo sapiens, UniProt P25021); assay: Agonist activity at recombinant human Gs-coupled H2 receptor expressed in HEK293T cells assessed as inhibition of forskolin-stimulated cAMP accumulation preincubated for 10 to 15 followed by forskolin-stimulation by Glo-sensor assay; format: functional, cell-based
[2] = molecular target: Histamine H3 receptor (Homo sapiens, UniProt Q9Y5N1); assay: Antagonist activity at recombinant human Gi-coupled H3 receptor expressed in HEK293T cells assessed as reduction in histamine-induced inhibition of forskolin-stimulated cAMP accumulation preincubated for 10 to 15 followed by histamine addition for 10 mins and subsequent forskolin-stimulation by Glo-sensor assay; format: functional, cell-based
[3] = molecular target: Histamine H4 receptor (Homo sapiens) (UniProt Q9H3N8); assay: Agonist activity at recombinant human Gi-coupled H4 receptor expressed in HEK293T cells assessed as inhibition of forskolin-stimulated cAMP accumulation at 10 uM preincubated for 10 to 15 followed by forskolin-stimulation by Glo-sensor assay; format: functional, cell-based
[4] = molecular target: D(2) dopamine receptor (Homo sapiens) (UniProt P14416); assay: Agonist activity at Gi-coupled D2 receptor (unknown origin) expressed in HEK293T cells assessed as inhibition of forskolin-stimulated cAMP accumulation preincubated for 10 to 15 followed by forskolin-stimulation by Glo-sensor assay; format: functional, cell-based
[5] = molecular target: D(3) dopamine receptor (Homo sapiens) (UniProt P35462); assay: Agonist activity at D3 receptor (unknown origin)
[6] = molecular target: T1, D(4) dopamine receptor (Homo sapiens) (UniProt P21917); assay: Antagonist activity at D4 receptor (unknown origin)
T1 sequence (whole entry): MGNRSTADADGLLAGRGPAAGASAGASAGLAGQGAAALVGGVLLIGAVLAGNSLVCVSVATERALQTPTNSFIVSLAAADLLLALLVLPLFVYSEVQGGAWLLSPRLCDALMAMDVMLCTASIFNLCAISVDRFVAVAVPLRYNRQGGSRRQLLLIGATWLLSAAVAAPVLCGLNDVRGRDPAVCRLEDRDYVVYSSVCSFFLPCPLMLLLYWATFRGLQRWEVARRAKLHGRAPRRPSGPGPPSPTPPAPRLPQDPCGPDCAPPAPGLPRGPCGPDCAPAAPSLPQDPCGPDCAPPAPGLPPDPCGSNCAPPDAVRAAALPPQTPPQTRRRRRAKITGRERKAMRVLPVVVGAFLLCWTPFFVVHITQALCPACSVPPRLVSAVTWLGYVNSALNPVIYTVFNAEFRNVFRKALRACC

[7] = molecular target: T2, Muscarinic acetylcholine receptor M5 (Homo sapiens) (UniProt P08912); assay: Antagonist activity at M5R (unknown origin) expressed in HEK293 cells harboring luc2P/NFAT-RE plasmid at 10 uM after 6 to 8 hrs by luciferase reporter gene assay; format: cell-based
T2 sequence (whole entry): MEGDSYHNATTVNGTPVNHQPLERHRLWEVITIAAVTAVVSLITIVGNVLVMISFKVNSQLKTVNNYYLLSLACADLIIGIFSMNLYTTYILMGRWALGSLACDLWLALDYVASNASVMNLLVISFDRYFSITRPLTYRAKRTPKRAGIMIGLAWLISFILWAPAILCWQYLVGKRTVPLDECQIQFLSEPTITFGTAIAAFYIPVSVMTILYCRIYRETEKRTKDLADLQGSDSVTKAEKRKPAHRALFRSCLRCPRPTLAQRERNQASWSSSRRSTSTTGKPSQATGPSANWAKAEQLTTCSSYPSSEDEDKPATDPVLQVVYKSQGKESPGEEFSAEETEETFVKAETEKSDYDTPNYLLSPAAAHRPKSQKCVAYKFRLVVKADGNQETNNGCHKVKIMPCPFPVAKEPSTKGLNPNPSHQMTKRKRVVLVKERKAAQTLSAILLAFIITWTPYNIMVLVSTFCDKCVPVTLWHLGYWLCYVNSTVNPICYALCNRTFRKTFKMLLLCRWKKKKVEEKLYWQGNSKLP
Outline: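 NFAT-RE luciferase assay in HEK293T cells transiently co-transfected with luc2P/NFAT-RE plasmid and receptor plasmid. Cells plated in DMEM and incubated overnight at 37 °C, 5% CO₂. Compounds and reference ligands applied for 6-8 h. Luciferase read after adding Bright-Glo substrate (1 mg/ml final).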

[8] = tested on: Mus musculus; assay: Anti-obesity activity in high fat diet-induced obese C57BL/6J mouse model assessed as reduction in body weight at 10 mg/kg, po measured up to 39 days; format: functional, organism-based
[9] = Ratio of AUClast in C57BL/6J mouse brain to AUClast in C57BL/6J mouse serum; format: ADME
Outline: (§1)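 Male C57BL/6J mice (6–8 weeks) were fasted 12–16 h, then given a single oral dose of 20 mg/kg as a 2.5 mg/mL suspension in 1% gum acacia/water (n=5 per time point). Serum and brain (homogenised 1:6 in PBS) were sampled up to 24 h. Parent and demethylated metabolite were measured by LC-MS/MS (range 0.25–200 ng/mL). AUC ran to the last observation.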

[10] = Ratio of AUClast in C57BL/6J mouse serum assessed as 4-(2-Amino-8-methyl-5,6,7,8-tetrahydroquinazolin-4-yl)phenol level to AUClast in C57BL/6J mouse serum; format: ADME; outline: as §1
[11] = fCmax in C57BL/6J mouse brain by equilibrium dialysis method; format: ADME, tissue-based
Outline: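 Unbound brain level derived from brain concentration after 20 mg/kg oral dose, multiplied by unbound fraction from brain-homogenate equilibrium dialysis; given at Cmax and at 4 h.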

[12] = tested on: Mus musculus; assay: Anorexic effect in 12 hrs fasted db/db-induced obese C57BL/6J mouse model assessed as reduction in cumulative food intake at 10 mg/kg, po pretreated for 30 mins followed by food addition measured after 4 hrs; format: functional, organism-based
Outline: (§2)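 Mice starved 12 h (8:00 am to 8:00 pm) with water available, then housed singly. Compound given orally in 5% gum acacia in normal saline; vehicle group received the same. Cumulative food intake measured over 4 h of the night phase (9:00 pm to 1:00 am), starting 30 min after dosing. Antagonism arms: imitet 5 mg/kg i.p. 30 min before compound, or α-methyl-DL-histidine 20 mg/kg i.p. 2 h before.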

[13] = tested on: Mus musculus; assay: In vivo antagonist activity at H3R in 12 hrs fasted db/db-induced obese C57BL/6J mouse model assessed as increase in c-FOS expression in para-ventricular nucleus of hypothalamus at 20 mg/kg, ip measured after 90 mins by immunohistochemistry-based fluorescence assay; format: functional, organism-based
[14] = tested on: Mus musculus; assay: Anorexic effect in 12 hrs fasted db/db-induced obese C57BL/6J mouse model assessed as reduction in cumulative food intake at 20 mg/kg, po pretreated for 30 mins followed by food addition measured after 4 hrs in presence of histidine decarboxylase inhibitor alpha-MDLH; format: functional, organism-based; outline: as §2
[15] = tested on: Mus musculus; assay: Anti-obesity activity in 16 hrs fasted db/db-induced obese C57BL/6J mouse model assessed as change in blood total cholesterol level at 20 mg/kg, po measured after 6 weeks; format: functional, organism-based
[16] = tested on: Mus musculus; assay: Anti-obesity activity in high fat diet-induced obese C57BL/6J mouse model assessed as change in blood TG level at 10 to 20 mg/kg, po measured after 6 weeks; format: functional, organism-based
Outline: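 At the end of treatment (six weeks HFD, four weeks db/db), mice euthanized with avertin 350 mg/kg. Blood taken by cardiac puncture into 3.8% sodium citrate. Plasma separated at 4000 rpm and stored at -80 °C. TG, TC, HDLc and LDLc measured on a bio-analyzer.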

Sequence of Histamine H2 receptor (P25021 whole entry): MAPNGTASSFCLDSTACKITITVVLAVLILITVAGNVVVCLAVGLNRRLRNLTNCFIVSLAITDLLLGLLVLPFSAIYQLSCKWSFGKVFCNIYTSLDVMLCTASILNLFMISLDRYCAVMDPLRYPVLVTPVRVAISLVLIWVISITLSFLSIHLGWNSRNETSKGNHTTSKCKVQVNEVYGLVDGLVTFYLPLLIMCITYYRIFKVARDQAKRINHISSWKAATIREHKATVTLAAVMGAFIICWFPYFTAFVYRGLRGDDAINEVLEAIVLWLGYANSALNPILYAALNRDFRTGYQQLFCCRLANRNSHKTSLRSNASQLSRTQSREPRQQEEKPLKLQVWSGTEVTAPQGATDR
Sequence of Histamine H4 receptor (Homo sapiens) (Q9H3N8 whole entry): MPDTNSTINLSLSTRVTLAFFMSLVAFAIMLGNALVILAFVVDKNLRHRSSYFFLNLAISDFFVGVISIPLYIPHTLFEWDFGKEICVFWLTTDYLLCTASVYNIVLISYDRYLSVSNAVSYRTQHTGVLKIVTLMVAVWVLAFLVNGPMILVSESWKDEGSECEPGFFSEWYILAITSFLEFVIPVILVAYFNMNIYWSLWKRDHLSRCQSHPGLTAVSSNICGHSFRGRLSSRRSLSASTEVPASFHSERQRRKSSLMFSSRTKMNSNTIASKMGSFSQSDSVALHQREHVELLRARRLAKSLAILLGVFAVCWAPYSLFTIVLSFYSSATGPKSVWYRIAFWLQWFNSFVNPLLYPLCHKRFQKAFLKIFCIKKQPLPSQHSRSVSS
Sequence of D(2) dopamine receptor (Homo sapiens) (P14416 whole entry): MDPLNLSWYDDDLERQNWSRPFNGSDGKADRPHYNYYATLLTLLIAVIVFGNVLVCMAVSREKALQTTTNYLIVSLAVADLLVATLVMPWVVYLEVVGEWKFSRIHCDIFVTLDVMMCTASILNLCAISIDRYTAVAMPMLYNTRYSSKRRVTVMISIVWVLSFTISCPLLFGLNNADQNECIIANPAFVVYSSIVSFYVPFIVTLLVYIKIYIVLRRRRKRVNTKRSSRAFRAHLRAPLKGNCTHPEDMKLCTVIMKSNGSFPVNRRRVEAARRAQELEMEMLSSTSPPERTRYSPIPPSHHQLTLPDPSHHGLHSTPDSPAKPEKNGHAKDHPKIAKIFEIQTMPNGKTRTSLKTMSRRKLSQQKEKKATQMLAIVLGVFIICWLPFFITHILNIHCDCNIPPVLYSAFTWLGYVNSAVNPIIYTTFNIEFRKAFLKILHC
Sequence of Histamine H3 receptor (Q9Y5N1 whole entry): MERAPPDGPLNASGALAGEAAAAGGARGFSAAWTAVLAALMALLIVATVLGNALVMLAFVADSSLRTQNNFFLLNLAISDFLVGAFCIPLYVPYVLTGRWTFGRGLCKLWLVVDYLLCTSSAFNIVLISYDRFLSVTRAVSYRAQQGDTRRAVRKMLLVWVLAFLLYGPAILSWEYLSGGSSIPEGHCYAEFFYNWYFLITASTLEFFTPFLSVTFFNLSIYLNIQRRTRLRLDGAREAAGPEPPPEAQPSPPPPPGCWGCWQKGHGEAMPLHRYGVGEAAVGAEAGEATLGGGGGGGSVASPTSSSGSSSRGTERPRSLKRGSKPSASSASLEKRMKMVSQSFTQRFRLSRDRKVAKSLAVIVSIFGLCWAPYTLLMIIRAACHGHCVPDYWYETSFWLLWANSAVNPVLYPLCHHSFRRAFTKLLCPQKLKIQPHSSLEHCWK
Sequence of D(3) dopamine receptor (Homo sapiens) (P35462 whole entry): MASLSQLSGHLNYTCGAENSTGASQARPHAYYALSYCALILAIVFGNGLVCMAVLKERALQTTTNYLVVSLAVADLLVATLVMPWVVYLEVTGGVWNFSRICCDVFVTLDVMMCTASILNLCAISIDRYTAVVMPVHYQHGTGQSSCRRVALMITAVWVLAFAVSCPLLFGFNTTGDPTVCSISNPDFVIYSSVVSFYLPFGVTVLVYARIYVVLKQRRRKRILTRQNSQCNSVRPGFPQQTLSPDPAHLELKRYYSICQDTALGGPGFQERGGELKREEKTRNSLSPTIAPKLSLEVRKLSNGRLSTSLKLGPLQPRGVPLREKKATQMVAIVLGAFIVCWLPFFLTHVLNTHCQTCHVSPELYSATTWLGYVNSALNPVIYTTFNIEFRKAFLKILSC

In the case of `COc1ccc(-c2nc(N)nc3c2CCCC3C)cc1` (racemic), the EC50 [1] is reported as “Not Active”, the INH [1] is reported as over 10 µM and the IC50 [2] is reported as 40 nM. The Activity [3] was “inactive”, the inhibition [4] was “inactive” and the Activity [5] was “inactive”. The inhibition [6] was “inactive”, the inhibition [7] was “inactive” and the Activity [8] was “inactive”. The “Ratio AUC” value [9] was 16.2%, the “Ratio AUC” value [10] was 85.8% and the fCmax [11] was 334.7 nM. The Activity [12] was “inactive”, the Activity [13] was “Active” and the Activity [14] was “inactive”. For the same compound, the Activity [15] was “inactive” and the Activity [16] was “inactive”.
